Measured values published in ChEMBL document CHEMBL5724801, “EUbOPEN Chemogenomics Library - Multiplex” (2024).
Several values for one entry are separate records, joined by “and”; a condition that tells them apart may be missing. Equal entries are not always repeated.

System: U2OS
Assay: Multiplex assay against U2OS
Assay type: toxicity, cell-based
Conditions: human
In short: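 Values for tubulin, mitochondrial-mass and membrane-permeability phenotypes are per cents of cells with healthy nuclei. These cells were identified by CellPathfinder machine-learning gating of live cells that had been stained at seeding with Hoechst33342, BioTracker Green Microtubule Cytoskeleton Dye, MitoTracker Red and Annexin V Alexa Fluor 680 and imaged on a CQ1 microscope at 37°C and 5% CO2 after compound addition. The gating first set Hoechst high-intensity objects apart from normal cells, then split normal cells into healthy, pyknosed or fragmented nuclei, and pyknosed cells into mitotic or apoptotic.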

[1] = 12 h, 1 µM, compound concentration 1 uM
[2] = 12 h, 10 µM, compound concentration 10 uM
[3] = 24 h, 1 µM, compound concentration 1 uM
[4] = 24 h, 10 µM, compound concentration 10 uM
[5] = 48 h, 1 µM, compound concentration 1 uM
[6] = 48 h, 10 µM, compound concentration 10 uM

## CC[C@@H](C)Nc1nc(C)nc2c(-c3ccc(OC)nc3C)c(C)nn12 [PEXACERFONT]
[1]
  Population Apoptotic (%): 73% and 87%
  Population Fragmented Nuclei (%): 24% and 17%
  Population Healthy Nuclei (%): 66% and 76%
  Population Hoechst High Intensity Objects (%): 3% and 0%
  Population Membrane Permeable-Phenotype (%): 2% and 1%
  Population Mitochondria Different-Phenotype (%): 3% and 0%
  Population Mitotic Cells (%): 26% and 12%
  Population Normal (%): 96% and 99%
  Population Pyknosed Nuclei (%): 9% and 5%
  Population Tubulin-Different-Phenotype (%): 2% and 0%
  Total Cell Count: 258 and 136
[2]
  Population Apoptotic (%): 90%
  Population Fragmented Nuclei (%): 26% and 21%
  Population Healthy Nuclei (%): 64% and 70%
  Population Hoechst High Intensity Objects (%): 1%
  Population Membrane Permeable-Phenotype (%): 2% and 12%
  Population Mitochondria Different-Phenotype (%): 1% and 7%
  Population Mitotic Cells (%): 9% and 10%
  Population Normal (%): 98%
  Population Pyknosed Nuclei (%): 8% and 7%
  Population Tubulin-Different-Phenotype (%): 1% and 4%
  Total Cell Count: 265 and 128
[3]
  Population Apoptotic (%): 80% and 85%
  Population Fragmented Nuclei (%): 21% and 16%
  Population Healthy Nuclei (%): 69% and 75%
  Population Hoechst High Intensity Objects (%): 2%
  Population Membrane Permeable-Phenotype (%): 5% and 3%
  Population Mitochondria Different-Phenotype (%): 2% and 6%
  Population Mitotic Cells (%): 20% and 14%
  Population Normal (%): 97%
  Population Pyknosed Nuclei (%): 8%
  Population Tubulin-Different-Phenotype (%): 2%
  Total Cell Count: 346 and 172
[4]
  Population Apoptotic (%): 80% and 92%
  Population Fragmented Nuclei (%): 21% and 14%
  Population Healthy Nuclei (%): 71% and 77%
  Population Hoechst High Intensity Objects (%): 2% and 0%
  Population Membrane Permeable-Phenotype (%): 5% and 7%
  Population Mitochondria Different-Phenotype (%): 3%
  Population Mitotic Cells (%): 19% and 7%
  Population Normal (%): 97% and 99%
  Population Pyknosed Nuclei (%): 7% and 8%
  Population Tubulin-Different-Phenotype (%): 4% and 3%
  Total Cell Count: 307 and 159
[5]
  Population Apoptotic (%): 88% and 91%
  Population Fragmented Nuclei (%): 16%
  Population Healthy Nuclei (%): 75% and 73%
  Population Hoechst High Intensity Objects (%): 1% and 2%
  Population Membrane Permeable-Phenotype (%): 3% and 5%
  Population Mitochondria Different-Phenotype (%): 1% and 4%
  Population Mitotic Cells (%): 11% and 8%
  Population Normal (%): 98% and 97%
  Population Pyknosed Nuclei (%): 7% and 9%
  Population Tubulin-Different-Phenotype (%): 1% and 4%
  Total Cell Count: 476 and 261
[6]
  Population Apoptotic (%): 94% and 100%
  Population Fragmented Nuclei (%): 17% and 13%
  Population Healthy Nuclei (%): 74% and 77%
  Population Hoechst High Intensity Objects (%): 1%
  Population Membrane Permeable-Phenotype (%): 4% and 6%
  Population Mitochondria Different-Phenotype (%): 1% and 3%
  Population Mitotic Cells (%): 5% and 0%
  Population Normal (%): 98%
  Population Pyknosed Nuclei (%): 8%
  Population Tubulin-Different-Phenotype (%): 1% and 2%
  Total Cell Count: 478 and 242

## COc1cc2nc(N3CCN(C(=O)c4ccco4)CC3)nc(N)c2cc1OC.Cl [PRAZOSIN HYDROCHLORIDE]
[1]
  Population Apoptotic (%): 88% and 94%
  Population Fragmented Nuclei (%): 21% and 18%
  Population Healthy Nuclei (%): 70% and 69%
  Population Hoechst High Intensity Objects (%): 2% and 1%
  Population Membrane Permeable-Phenotype (%): 4% and 5%
  Population Mitochondria Different-Phenotype (%): 2% and 7%
  Population Mitotic Cells (%): 11% and 5%
  Population Normal (%): 97% and 98%
  Population Pyknosed Nuclei (%): 7% and 12%
  Population Tubulin-Different-Phenotype (%): 1% and 8%
  Total Cell Count: 235 and 159
[2]
  Population Apoptotic (%): 86% and 72%
  Population Fragmented Nuclei (%): 25% and 15%
  Population Healthy Nuclei (%): 67% and 74%
  Population Hoechst High Intensity Objects (%): 3% and 0%
  Population Membrane Permeable-Phenotype (%): 12% and 4%
  Population Mitochondria Different-Phenotype (%): 2% and 5%
  Population Mitotic Cells (%): 13% and 27%
  Population Normal (%): 96% and 99%
  Population Pyknosed Nuclei (%): 7% and 9%
  Population Tubulin-Different-Phenotype (%): 6% and 7%
  Total Cell Count: 216 and 114
[3]
  Population Apoptotic (%): 95% and 100%
  Population Fragmented Nuclei (%): 22% and 15%
  Population Healthy Nuclei (%): 69% and 74%
  Population Hoechst High Intensity Objects (%): 1% and 0%
  Population Membrane Permeable-Phenotype (%): 8% and 10%
  Population Mitochondria Different-Phenotype (%): 2% and 5%
  Population Mitotic Cells (%): 4% and 0%
  Population Normal (%): 98% and 100%
  Population Pyknosed Nuclei (%): 7% and 10%
  Population Tubulin-Different-Phenotype (%): 4% and 9%
  Total Cell Count: 273 and 188
[4]
  Population Apoptotic (%): 78% and 85%
  Population Fragmented Nuclei (%): 23% and 13%
  Population Healthy Nuclei (%): 68% and 71%
  Population Hoechst High Intensity Objects (%): 2% and 1%
  Population Membrane Permeable-Phenotype (%): 8% and 7%
  Population Mitochondria Different-Phenotype (%): 6% and 5%
  Population Mitotic Cells (%): 21% and 14%
  Population Normal (%): 97% and 98%
  Population Pyknosed Nuclei (%): 7% and 15%
  Population Tubulin-Different-Phenotype (%): 6% and 4%
  Total Cell Count: 244 and 138
[5]
  Population Apoptotic (%): 94% and 100%
  Population Fragmented Nuclei (%): 16% and 15%
  Population Healthy Nuclei (%): 74% and 77%
  Population Hoechst High Intensity Objects (%): 2% and 1%
  Population Membrane Permeable-Phenotype (%): 6% and 7%
  Population Mitochondria Different-Phenotype (%): 2% and 7%
  Population Mitotic Cells (%): 5% and 0%
  Population Normal (%): 97% and 98%
  Population Pyknosed Nuclei (%): 9% and 7%
  Population Tubulin-Different-Phenotype (%): 2% and 5%
  Total Cell Count: 388 and 266
[6]
  Population Apoptotic (%): 96% and 94%
  Population Fragmented Nuclei (%): 20% and 15%
  Population Healthy Nuclei (%): 71% and 76%
  Population Hoechst High Intensity Objects (%): 1% and 2%
  Population Membrane Permeable-Phenotype (%): 5%
  Population Mitochondria Different-Phenotype (%): 2% and 6%
  Population Mitotic Cells (%): 3% and 5%
  Population Normal (%): 98% and 97%
  Population Pyknosed Nuclei (%): 8%
  Population Tubulin-Different-Phenotype (%): 3%
  Total Cell Count: 341 and 208

## CC(C)(C)c1cc(NC(=O)Nc2ccc(-c3cn4c(n3)sc3cc(OCCN5CCOCC5)ccc34)cc2)no1 [QUIZARTINIB]
[1]
  Population Apoptotic (%): 48% and 78%
  Population Fragmented Nuclei (%): 24% and 17%
  Population Healthy Nuclei (%): 61% and 70%
  Population Hoechst High Intensity Objects (%): 6% and 1%
  Population Membrane Permeable-Phenotype (%): 13% and 6%
  Population Mitochondria Different-Phenotype (%): 4% and 6%
  Population Mitotic Cells (%): 51% and 21%
  Population Normal (%): 93% and 98%
  Population Pyknosed Nuclei (%): 14% and 11%
  Population Tubulin-Different-Phenotype (%): 8% and 4%
  Total Cell Count: 213 and 119
[2]
  Population Apoptotic (%): 58% and 23%
  Population Fragmented Nuclei (%): 30% and 11%
  Population Healthy Nuclei (%): 47% and 65%
  Population Hoechst High Intensity Objects (%): 13% and 6%
  Population Membrane Permeable-Phenotype (%): 85% and 62%
  Population Mitochondria Different-Phenotype (%): 26% and 33%
  Population Mitotic Cells (%): 41% and 76%
  Population Normal (%): 86% and 94%
  Population Pyknosed Nuclei (%): 21% and 22%
  Population Tubulin-Different-Phenotype (%): 76% and 54%
  Total Cell Count: 197 and 100
[3]
  Population Apoptotic (%): 57% and 62%
  Population Fragmented Nuclei (%): 25% and 15%
  Population Healthy Nuclei (%): 56% and 72%
  Population Hoechst High Intensity Objects (%): 2% and 0%
  Population Membrane Permeable-Phenotype (%): 15% and 9%
  Population Mitochondria Different-Phenotype (%): 8% and 4%
  Population Mitotic Cells (%): 42% and 37%
  Population Normal (%): 97% and 99%
  Population Pyknosed Nuclei (%): 17% and 12%
  Population Tubulin-Different-Phenotype (%): 7% and 5%
  Total Cell Count: 234 and 134
[4]
  Population Apoptotic (%): 63% and 51%
  Population Healthy Nuclei (%): 34% and 58%
  Population Hoechst High Intensity Objects (%): 11% and 2%
  Population Membrane Permeable-Phenotype (%): 55% and 40%
  Population Mitochondria Different-Phenotype (%): 38% and 32%
  Population Mitotic Cells (%): 36% and 48%
  Population Normal (%): 88% and 97%
  Population Pyknosed Nuclei (%): 30%
  Population Tubulin-Different-Phenotype (%): 45% and 30%
  Total Cell Count: 195 and 96
[5]
  Population Apoptotic (%): 60% and 73%
  Population Fragmented Nuclei (%): 21% and 16%
  Population Healthy Nuclei (%): 61% and 72%
  Population Hoechst High Intensity Objects (%): 3% and 2%
  Population Membrane Permeable-Phenotype (%): 7% and 9%
  Population Mitochondria Different-Phenotype (%): 2% and 7%
  Population Mitotic Cells (%): 39% and 26%
  Population Normal (%): 96% and 97%
  Population Pyknosed Nuclei (%): 16% and 10%
  Population Tubulin-Different-Phenotype (%): 3% and 6%
  Total Cell Count: 297 and 180
[6]
  Population Apoptotic (%): 72% and 56%
  Population Fragmented Nuclei (%): 33% and 19%
  Population Healthy Nuclei (%): 25% and 48%
  Population Hoechst High Intensity Objects (%): 9% and 5%
  Population Membrane Permeable-Phenotype (%): 41% and 35%
  Population Mitochondria Different-Phenotype (%): 33%
  Population Mitotic Cells (%): 27% and 43%
  Population Normal (%): 90% and 94%
  Population Pyknosed Nuclei (%): 40% and 32%
  Population Tubulin-Different-Phenotype (%): 33% and 28%
  Total Cell Count: 219 and 98
